Experimental data as given in ChEMBL document CHEMBL4334458, “Design, synthesis and antibacterial evaluation of novel 15-membered 11a-azahomoclarithromycin derivatives with the 1, 2, 3-triazole side chain” (Eur J Med Chem, 2019).
In brackets after ≈: the same amount, converted by molar mass.

How the values were obtained:
Format in all cases: functional
Staphylococcus aureus [1] = experiment: Antibacterial activity against methicillin-resistant Staphylococcus aureus ATCC 43300 incubated for 24 hrs by broth dilution method; settings: ATCC 43300, 24 h
Staphylococcus aureus [2] = experiment: Antibacterial activity against penicillin-resistant Staphylococcus aureus ATCC 31007 incubated for 24 hrs by broth dilution method; settings: ATCC 31007, 24 h
Bacillus subtilis = experiment: Antibacterial activity against penicillin-susceptible Bacillus subtilis ATCC 9372 incubated for 24 hrs by broth dilution method; settings: ATCC 9372, 24 h
How it was run: (§1)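 CLSI broth microdilution in cation-adjusted Mueller-Hinton broth. Twofold dilutions spanned 0.25–128 or 0.5–256 µg/mL, with CAM and AZM as controls. Log-phase bacteria were added and incubated 24 h at 37 °C. MIC was read by turbidity as the concentration of the last clear well.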

Pseudomonas aeruginosa = experiment: Antibacterial activity against penicillin-susceptible Pseudomonas aeruginosa ATCC 27853 incubated for 24 hrs by broth dilution method; settings: ATCC 27853, 24 h; how it was run: as §1
Streptococcus pneumoniae [3] = experiment: Antibacterial activity against erythromycin-resistant Streptococcus pneumoniae AB11 expressing the ermB and mefA incubated for 24 hrs by broth dilution method
Streptococcus pyogenes [4] = experiment: Antibacterial activity against erythromycin-resistant Streptococcus pyogenes 2 clinical isolate incubated for 24 hrs by broth dilution method
Streptococcus pyogenes [5] = experiment: Antibacterial activity against erythromycin-susceptible Streptococcus pyogenes 1 clinical isolate incubated for 24 hrs by broth dilution method; how it was run: as §1
Escherichia coli = experiment: Antibacterial activity against penicillin-susceptible Escherichia coli ATCC 25922 incubated for 24 hrs by broth dilution method; settings: ATCC 25922, 24 h; how it was run: as §1
Streptococcus pneumoniae [6] = experiment: Antibacterial activity against erythromycin-resistant Streptococcus pneumoniae B1 expressing the ermB incubated for 24 hrs by broth dilution method
Staphylococcus aureus [7] = experiment: Antibacterial activity against erythromycin-susceptible Staphylococcus aureus ATCC 25923 incubated for 24 hrs by broth dilution method; settings: ATCC 25923, 24 h; how it was run: as §1

Compound	MIC (Staphylococcus aureus [1]) [µg/mL]	MIC (Staphylococcus aureus [2]) [µg/mL]	MIC (Bacillus subtilis) [µg/mL]	MIC (Pseudomonas aeruginosa) [µg/mL]	MIC (Streptococcus pneumoniae [3]) [µg/mL]	MIC (Streptococcus pyogenes [4]) [µg/mL]	MIC (Streptococcus pyogenes [5]) [µg/mL]	MIC (Escherichia coli) [µg/mL]	MIC (Streptococcus pneumoniae [6]) [µg/mL]	MIC (Staphylococcus aureus [7]) [µg/mL]
CO[C@]1(C)C[C@@H](C)[C@H](O)[C@H](C)CN(C)C[C@H](COCc2cn(-c3cccc(C(F)(F)F)c3)nn2)OC(=O)[C@H](C)[C@@H](O[C@H]2C[C@@](C)(OC)[C@@H](O)[C@H](C)O2)[C@H](C)[C@H]1O[C@@H]1O[C@H](C)C[C@H](N(C)C)[C@H]1O	256 (≈ 267 µM)	256 (≈ 267 µM)	1 (≈ 1.04 µM)	16 (≈ 16.7 µM)	64 (≈ 66.7 µM)	64 (≈ 66.7 µM)	2 (≈ 2.08 µM)	64 (≈ 66.7 µM)	128 (≈ 133 µM)	1 (≈ 1.04 µM)
CO[C@]1(C)C[C@@H](C)[C@H](O)[C@H](C)CN(C)C[C@H](Cn2cc(-c3ccc(Cl)cc3)nn2)OC(=O)[C@H](C)[C@@H](O[C@H]2C[C@@](C)(OC)[C@@H](O)[C@H](C)O2)[C@H](C)[C@H]1O[C@@H]1O[C@H](C)C[C@H](N(C)C)[C@H]1O	128 (≈ 143 µM)	128 (≈ 143 µM)	1 (≈ 1.12 µM)	64 (≈ 71.4 µM)	128 (≈ 143 µM)	64 (≈ 71.4 µM)	0.12 (≈ 0.134 µM)	32 (≈ 35.7 µM)	128 (≈ 143 µM)	2 (≈ 2.23 µM)
CCc1ccc(-n2cc(COC[C@@H]3CN(C)C[C@@H](C)[C@@H](O)[C@H](C)C[C@@](C)(OC)[C@H](O[C@@H]4O[C@H](C)C[C@H](N(C)C)[C@H]4O)[C@@H](C)[C@H](O[C@H]4C[C@@](C)(OC)[C@@H](O)[C@H](C)O4)[C@@H](C)C(=O)O3)nn2)cc1	64 (≈ 69.6 µM)	64 (≈ 69.6 µM)	2 (≈ 2.17 µM)	128 (≈ 139 µM)	32 (≈ 34.8 µM)	32 (≈ 34.8 µM)	4 (≈ 4.35 µM)	128 (≈ 139 µM)	32 (≈ 34.8 µM)	4 (≈ 4.35 µM)
CO[C@]1(C)C[C@@H](C)[C@H](O)[C@H](C)CN(C)[C@@H](Cn2cc(-c3ccc(Cl)cc3)nn2)COC(=O)[C@H](C)[C@@H](O[C@H]2C[C@@](C)(OC)[C@@H](O)[C@H](C)O2)[C@H](C)[C@H]1O[C@@H]1O[C@H](C)C[C@H](N(C)C)[C@H]1O	64 (≈ 71.4 µM)	128 (≈ 143 µM)	16 (≈ 17.8 µM)	> 128	128 (≈ 143 µM)	64 (≈ 71.4 µM)	16 (≈ 17.8 µM)	> 128	256 (≈ 286 µM)	32 (≈ 35.7 µM)
CCCc1ccc(-n2cc(COC[C@H]3CN(C)C[C@@H](C)[C@@H](O)[C@H](C)C[C@@](C)(OC)[C@H](O[C@@H]4O[C@H](C)C[C@H](N(C)C)[C@H]4O)[C@@H](C)[C@H](O[C@H]4C[C@@](C)(OC)[C@@H](O)[C@H](C)O4)[C@@H](C)C(=O)O3)nn2)cc1	128 (≈ 137 µM)	128 (≈ 137 µM)	0.5 (≈ 0.535 µM)	16 (≈ 17.1 µM)	32 (≈ 34.3 µM)	64 (≈ 68.5 µM)	1 (≈ 1.07 µM)	64 (≈ 68.5 µM)	64 (≈ 68.5 µM)	0.5 (≈ 0.535 µM)
CO[C@]1(C)C[C@@H](C)[C@H](O)[C@H](C)CN(C)C[C@H](Cn2cc(-c3ccc(F)cc3)nn2)OC(=O)[C@H](C)[C@@H](O[C@H]2C[C@@](C)(OC)[C@@H](O)[C@H](C)O2)[C@H](C)[C@H]1O[C@@H]1O[C@H](C)C[C@H](N(C)C)[C@H]1O	256 (≈ 291 µM)	256 (≈ 291 µM)	2 (≈ 2.27 µM)	64 (≈ 72.7 µM)	256 (≈ 291 µM)	64 (≈ 72.7 µM)	0.25 (≈ 0.284 µM)	32 (≈ 36.4 µM)	256 (≈ 291 µM)	2 (≈ 2.27 µM)
CO[C@]1(C)C[C@@H](C)[C@H](O)[C@H](C)CN(C)C[C@@H](Cn2cc(-c3ccccn3)nn2)OC(=O)[C@H](C)[C@@H](O[C@H]2C[C@@](C)(OC)[C@@H](O)[C@H](C)O2)[C@H](C)[C@H]1O[C@@H]1O[C@H](C)C[C@H](N(C)C)[C@H]1O	> 256	> 256	4 (≈ 4.63 µM)	64 (≈ 74.2 µM)	128 (≈ 148 µM)	128 (≈ 148 µM)	1 (≈ 1.16 µM)	128 (≈ 148 µM)	128 (≈ 148 µM)	2 (≈ 2.32 µM)
CO[C@]1(C)C[C@@H](C)[C@H](O)[C@H](C)CN(C)C[C@@H](Cn2cc(-c3ccc(F)cc3)nn2)OC(=O)[C@H](C)[C@@H](O[C@H]2C[C@@](C)(OC)[C@@H](O)[C@H](C)O2)[C@H](C)[C@H]1O[C@@H]1O[C@H](C)C[C@H](N(C)C)[C@H]1O	128 (≈ 145 µM)	128 (≈ 145 µM)	0.5 (≈ 0.568 µM)	32 (≈ 36.4 µM)	16 (≈ 18.2 µM)	64 (≈ 72.7 µM)	0.25 (≈ 0.284 µM)	32 (≈ 36.4 µM)	64 (≈ 72.7 µM)	0.5 (≈ 0.568 µM)
